According to publication PMC3858840 (Journal of molecular biology, 2013):

What was measured:
[1] = system: TMR-CLS/POPC/POPS liposome; assay type: binding, human; settings: added alone, before moesin-FERM; 15% POPS/85% POPC; 0.3 mM CaCl2; 575 nm
Summary of the method: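 TMR-CLS was extruded (400-nm filter) into 15% POPS/85% POPC liposomes at 1:1000 peptide:lipid and diluted to about 5 nM in 50 mM Tris–HCl, 150 mM NaCl, 0.3 mM CaCl₂, pH 7.4. Additions carried 5 nM liposome. First 3 µM Ca/CaM, then moesin-FERM (400 nM, then 100 nM steps). TMR emission was recorded continuously at 575 nm (excitation 542 nm).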

CaM (calmodulin) = assay: Direct interaction between moesin-FERM and CaM; assay type: binding; settings: up to 10 µM moesin-FERM; 0.3 mM CaCl2; ex 340 nm

B1: moesin-FERM: FERM domain of human moesin (residues 1–346), recombinant (protein)
chain: MPKTISVRVTTMDAELEFAIQPNTTGKQLFDQVVKTIGLREVWFFGLQYQDTKGFSTWLKLNKKVTAQDVRKESPLLFKFRAKFYPEDVSEELIQDITQRLFFLQVKEGILNDDIYCPPETAVLLASYAVQSKYGDFNKEVHKSGYLAGDKLLPQRVLEQHKLNKDQWEERIQVWHEEHRGMLREDAVLEYLKIAQDLEMYGVNYFSIKNKKGSELWLGVDALGLNIYEQNDRLTPKIGFPWSEIRNISFNDKKFVIKPIDKKAPDFVFYAPRLRINKRILALCMGNHELYMRRRKPDTIEVQQMKAQAREEKHQKQMERAMLENEKKKREMAEKEKEKIEREKEE
[1]
  change in TMR fluorescence of TMR-CLS/POPS liposome on addition: decrease of TMR fluorescence emission
CaM (calmodulin)
  change in IAEDANS fluorescence emission of IAEDANS-CaM: little change in the IAEDANS fluorescence emission
